Usually inhibition stands for the drop in the measured response relative to a control, in per cent. Usually IC50 stands for the concentration that gives 50% inhibition.

Calls of active or inactive are those of the source. The rule behind the calls is not given here.

These results are taken from ChEMBL document CHEMBL4680257, “Discovery of novel NF-кB inhibitor based on scaffold hopping: 1,4,5,6,7,8-hexahydropyrido[4,3-d]pyrimidine” (Eur J Med Chem, 2020).

The test system of series [1] is HepG2. The experiment in a line: Induction of apoptosis in human HepG2 cells assessed as increase in Caspase-3 expression incubated for 24 hrs by Western blot analysis. It is filed as functional, cell-based. Conditions: dose 1-4 µM. Put shortly:
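HepG2 exposed to 1.0, 2.0 or 4.0 µM for 24 h. Lysates separated by electrophoresis and blotted onto nitrocellulose. Probed overnight at 4 °C with anti-Bcl-2, anti-BAX or anti-cleaved caspase-3, then 2 h at room temperature with anti-mouse/rabbit IgG. ECL detection, GAPDH as loading control; quantified from more than three separate experiments.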

Series [2] deals with HepG2. The experiment in a line: Induction of apoptosis in human HepG2 cells assessed as late apoptotic cells at 4 uM incubated for 24 hrs by annexin V-FITC and PI staining based flow cytometry analysis (reference value: 4.8 %). It is filed as functional. Put shortly: (§1)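 Cells seeded at 2×10^5 per well and treated 24 h with 1.0, 2.0 or 4.0 µM, or DMSO. Harvested, washed twice in cold PBS, resuspended at 1×10^5 cells/mL in buffer. Stained with Annexin V-FITC plus propidium iodide for 15 min at room temperature in the dark, then analysed by flow cytometry.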
In general terms: In flow cytometry, cells or beads pass a laser one at a time.

Series [3] has as its system RAW264.7. The experiment in a line: Inhibition of NF-kappaB in mouse RAW264.7 cells assessed as reduction in LPS-induced p65 nuclear translocation at 4 uM pretreated with LPS for 15 mins followed by compound addition and measured after 2 hrs by DAPI staining based fluorescence microscopy. It is filed as cell-based. The note with it: time 135.0 min. The method in brief: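 RAW264.7 exposed to LPS (1 µg/mL) for 15 min, then 4.0 µM compound for 2 h. Fixed at room temperature and blocked with 3% BSA. Anti-p65 (1:200) overnight at 4 °C, then secondary (1:200) for 30 min at room temperature. Nuclei stained with DAPI for 15 min; imaged on a high-content fluorescence system. Repeated three times.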

A short description of series [4]: Cytotoxicity against human HHL-5 cells assessed as reduction in cell viability incubated for 24 hrs by MTT assay. The format is cell-based. Conditions: HHL-5, 24 h. The method in brief: (§2)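 Cells kept at 37 °C in 5% CO₂. HepG2 grown in DMEM with 10% serum; HHL-5, LO2 and SMMC-7721 in 1640 medium with 10% serum. Seeded, grown 24 h, then exposed 24 h to 10, 5, 2.5, 1.25, 0.625 and 0.3125 µg/mL. MTT (5 mg/mL) added for 4 h at 37 °C; formazan dissolved in DMSO, OD read at 570 nm. IC50 averaged from three replicates.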

The subject of series [5] is HepG2. The experiment in a line: Induction of apoptosis in human HepG2 cells assessed as necrotic cells at 1 uM incubated for 24 hrs by annexin V-FITC and PI staining based flow cytometry analysis (reference value: 0.8 %). It is filed as functional. The method in brief:
as §1

Series [6] deals with HepG2. The experiment in a line: Induction of apoptosis in human HepG2 cells assessed as viable cells at 4 uM incubated for 24 hrs by annexin V-FITC and PI staining based flow cytometry analysis (reference value: 94.2 %). The format is functional. Conditions: read-out: Activity. The method in brief:
as §1

Another series concerns L02. The experiment in a line: Cytotoxicity against human L02 cells assessed as reduction in cell viability incubated for 24 hrs by MTT assay. The format is cell-based. Conditions: L02, 24 h. The method in brief: as §2
Series [7] deals with RAW264.7. The experiment in a line: Inhibition of NF-kappaB in mouse RAW264.7 cells assessed as reduction in LPS-induced p65 phosphorylation incubated for 1 hr followed by LPS stimulation and measured after 30 mins by Western blot analysis. The format is cell-based. Conditions: dose 1-4 µM. The method in brief: (§3)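 RAW264.7 incubated 1 h with compound (1.0, 2.0, 4.0 µM), then LPS 1.0 µg/mL for 30 min before extraction. Lysates blotted to nitrocellulose and probed overnight at 4 °C for total and phospho forms of p65, IκBα, Akt, ERK1/2, JNK and p38; secondary antibody 2 h at room temperature. ECL detection, normalized to GAPDH, mean ± SD of triplicate tests.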
A general note: A western blot detects proteins with antibodies after separation by electrophoresis.

Series [8] relates to RAW264.7. The experiment in a line: Inhibition of NF-kappaB in mouse RAW264.7 cells assessed as reduction in LPS-induced Akt phosphorylation at 1 to 4 uM incubated for 1 hr followed by LPS stimulation and measured after 30 mins by Western blot analysis. The format is cell-based. The note with it: dose 1-4 µM. Put shortly:
as §3

Series [9] deals with SMMC-7721. The experiment in a line: Induction of apoptosis in human SMMC-7721 cells assessed as viable cells at 1 uM incubated for 24 hrs by annexin V-FITC and PI staining based flow cytometry analysis (reference value: 93.3 %). The format is functional. Conditions: read-out: Activity. Put shortly: as §1
For series [10], the system named is RAW264.7. The experiment in a line: Cytotoxicity against mouse RAW264.7 cells assessed as reduction in cell viability at 5 uM incubated for 24 hrs by MTT assay. The format is cell-based. Conditions: raw264.7, 24 h.
Series [11] concerns SMMC-7721. The experiment in a line: Induction of apoptosis in human SMMC-7721 cells assessed as early apoptotic cells at 4 uM incubated for 24 hrs by annexin V-FITC and PI staining based flow cytometry analysis (reference value: 0.3 %). It is filed as functional. The method in brief: as §1
Series [12] has as its system RAW264.7. The experiment in a line: Antiinflammatory activity against mouse RAW264.7 cells assessed as LPS-induced IL-6 at 5 uM pretreated for 2 hrs followed by LPS stimulation and measured after 22 hrs by ELISA relative to control (reference value: 0 %). The format is functional. Conditions: time 24 hrs. Background: An ELISA detects its analyte on a solid surface through an enzyme-linked reagent.

The test system of series [13] is HepG2. The experiment in a line: Induction of apoptosis in human HepG2 cells assessed as early apoptotic cells at 4 uM incubated for 24 hrs by annexin V-FITC and PI staining based flow cytometry analysis (reference value: 0.2 %). The format is functional. The method in brief:
as §1

In series [14] the test system is SMMC-7721. The experiment in a line: Induction of apoptosis in human SMMC-7721 cells assessed as viable cells at 4 uM incubated for 24 hrs by annexin V-FITC and PI staining based flow cytometry analysis (reference value: 93.3 %). The note with it: read-out: Activity. The format is functional. Put shortly: as §1

Take `Cl.NC1=NC(c2cccc(F)c2)C2=C(N1)/C(=C/c1cccc(F)c1)CN(S(=O)(=O)c1ccc(C(F)(F)F)cc1)C2` (stereo not given): the Activity result in the series on HepG2 [1] was “Dose-dependent effect”; in the series on HepG2 [2] it was 18.5%; in the series with HepG2 [5], 0.8%; with RAW264.7 [10] it was “Non-Toxic”; in the series with SMMC-7721 [11] it was 11.4%; with HepG2 [13], 49.8%. For the same compound, the inhibition entry in the series on RAW264.7 [3] and with RAW264.7 [8] was “Active” throughout. Moreover, the values for the concentration for half-maximal inhibition (IC50) (in series [4]; in the series on L02) were 28.8 µM and 35.2 µM, respectively. In addition, the viability at 4 µM in the series with HepG2 [6] was determined as 30.6%; with SMMC-7721 [14] it was 66.5%. Moreover, the inhibition entry in the series on RAW264.7 [7] was “Dose-dependent effect”. Also, the viability at 1 µM in the series on SMMC-7721 [9] turned out to be 80.8%. In the series on RAW264.7 [12], the inhibition at 5 µM was determined as 86.8%.
